{"source": "ChEMBL document CHEMBL4689842", "about": "“EUbOPEN Chemogenomics Library wave 1” (2021)", "test_system": "U2OS", "test": "Multiplex assay against U2OS", "assay_type": "toxicity, cell-based", "conditions": "human", "outline": "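On a CQ1 microscope at 37°C and 5% CO2, live cells were imaged after compound addition. They had been stained at seeding with Hoechst33342, BioTracker Green Microtubule Cytoskeleton Dye, MitoTracker Red and Annexin V Alexa Fluor 680. CellPathfinder machine-learning gating assigned cells to Hoechst high-intensity objects or normal cells, normal cells to healthy, pyknosed or fragmented nuclei, and pyknosed cells to mitotic or apoptotic. Tubulin, mitochondrial-mass and membrane-permeability phenotypes are per cents of healthy-nucleus cells.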", "key": {"[1]": {"conditions": "12 h, 1 µM, compound concentration 1 uM, replicate 1"}, "[2]": {"conditions": "12 h, 1 µM, compound concentration 1 uM, replicate 2"}, "[3]": {"conditions": "12 h, 10 µM, compound concentration 10 uM, replicate 1"}, "[4]": {"conditions": "12 h, 10 µM, compound concentration 10 uM, replicate 2"}, "[5]": {"conditions": "24 h, 1 µM, compound concentration 1 uM, replicate 1"}, "[6]": {"conditions": "24 h, 1 µM, compound concentration 1 uM, replicate 2"}, "[7]": {"conditions": "24 h, 10 µM, compound concentration 10 uM, replicate 1"}, "[8]": {"conditions": "24 h, 10 µM, compound concentration 10 uM, replicate 2"}}, "data": [{"smiles": "C=CC(=O)Nc1ccc2[nH]c(=O)n(C3CCN(Cc4ccc(-c5nc6cc[nH]c(=O)c6cc5-c5ccccc5)cc4)CC3)c2c1", "note": "[Borussertib]", "values": [{"measurement": "Population Apoptotic (%)", "setting": "[1]", "result": 25, "unit": "%"}, {"measurement": "Population Fragmented Nuclei (%)", "setting": "[1]", "result": 5, "unit": "%"}, {"measurement": "Population Healthy Nuclei (%)", "setting": "[1]", "result": 91, "unit": "%"}, {"measurement": "Population Hoechst High Intensity Objects (%)", "setting": "[1]", "result": 3, "unit": "%"}, {"measurement": "Population Membrane Permeable-Phenotype (%)", "setting": "[1]", "result": 12, "unit": "%"}, {"measurement": "Population Mitochondria Different-Phenotype (%)", "setting": "[1]", "result": 35, "unit": "%"}, {"measurement": "Population Mitotic Cells (%)", "setting": "[1]", "result": 75, "unit": "%"}, {"measurement": "Population Normal (%)", "setting": "[1]", "result": 96, "unit": "%"}, {"measurement": "Population Pyknosed Nuclei (%)", "setting": "[1]", "result": 2, "unit": "%"}, {"measurement": "Population Tubulin-Different-Phenotype (%)", "setting": "[1]", "result": 29, "unit": "%"}, {"measurement": "Total Cell Count", "setting": "[1]", "result": 158}, {"measurement": "Population Apoptotic (%)", "setting": "[2]", "result": 28, "unit": "%"}, {"measurement": "Population Healthy Nuclei (%)", "setting": "[2]", "result": 87, "unit": "%"}, {"measurement": "Population Hoechst High Intensity Objects (%)", "setting": "[2]", "result": 14, "unit": "%"}, {"measurement": "Population Membrane Permeable-Phenotype (%)", "setting": "[2]", "result": 11, "unit": "%"}, {"measurement": "Population Mitochondria Different-Phenotype (%)", "setting": "[2]", "result": 21, "unit": "%"}, {"measurement": "Population Mitotic Cells (%)", "setting": "[2]", "result": 71, "unit": "%"}, {"measurement": "Population Normal (%)", "setting": "[2]", "result": 85, "unit": "%"}, {"measurement": "Population Pyknosed Nuclei (%)", "setting": "[2]", "result": 6, "unit": "%"}, {"measurement": "Population Tubulin-Different-Phenotype (%)", "setting": "[2]", "result": 23, "unit": "%"}, {"measurement": "Total Cell Count", "setting": "[2]", "result": 124}, {"measurement": "Population Apoptotic (%)", "setting": "[3]", "result": 54, "unit": "%"}, {"measurement": "Population Fragmented Nuclei (%)", "setting": "[3]", "result": 2, "unit": "%"}, {"measurement": "Population Healthy Nuclei (%)", "setting": "[3]", "result": 84, "unit": "%"}, {"measurement": "Population Hoechst High Intensity Objects (%)", "setting": "[3]", "result": 4, "unit": "%"}, {"measurement": "Population Membrane Permeable-Phenotype (%)", "setting": "[3]", "result": 24, "unit": "%"}, {"measurement": "Population Mitochondria Different-Phenotype (%)", "setting": "[3]", "result": 18, "unit": "%"}, {"measurement": "Population Mitotic Cells (%)", "setting": "[3]", "result": 45, "unit": "%"}, {"measurement": "Population Normal (%)", "setting": "[3]", "result": 95, "unit": "%"}, {"measurement": "Population Pyknosed Nuclei (%)", "setting": "[3]", "result": 13, "unit": "%"}, {"measurement": "Population Tubulin-Different-Phenotype (%)", "setting": "[3]", "result": 38, "unit": "%"}, {"measurement": "Total Cell Count", "setting": "[3]", "result": 190}, {"measurement": "Population Apoptotic (%)", "setting": "[4]", "result": 60, "unit": "%"}, {"measurement": "Population Fragmented Nuclei (%)", "setting": "[4]", "result": 6, "unit": "%"}, {"measurement": "Population Healthy Nuclei (%)", "setting": "[4]", "result": 77, "unit": "%"}, {"measurement": "Population Hoechst High Intensity Objects (%)", "setting": "[4]", "result": 8, "unit": "%"}, {"measurement": "Population Membrane Permeable-Phenotype (%)", "setting": "[4]", "result": 33, "unit": "%"}, {"measurement": "Population Mitochondria Different-Phenotype (%)", "setting": "[4]", "result": 28, "unit": "%"}, {"measurement": "Population Mitotic Cells (%)", "setting": "[4]", "result": 40, "unit": "%"}, {"measurement": "Population Normal (%)", "setting": "[4]", "result": 91, "unit": "%"}, {"measurement": "Population Pyknosed Nuclei (%)", "setting": "[4]", "result": 15, "unit": "%"}, {"measurement": "Population Tubulin-Different-Phenotype (%)", "setting": "[4]", "result": 32, "unit": "%"}, {"measurement": "Total Cell Count", "setting": "[4]", "result": 104}, {"measurement": "Population Apoptotic (%)", "setting": "[5]", "result": 36, "unit": "%"}, {"measurement": "Population Fragmented Nuclei (%)", "setting": "[5]", "result": 1, "unit": "%"}, {"measurement": "Population Healthy Nuclei (%)", "setting": "[5]", "result": 93, "unit": "%"}, {"measurement": "Population Hoechst High Intensity Objects (%)", "setting": "[5]", "result": 2, "unit": "%"}, {"measurement": "Population Membrane Permeable-Phenotype (%)", "setting": "[5]", "result": 8, "unit": "%"}, {"measurement": "Population Mitochondria Different-Phenotype (%)", "setting": "[5]", "result": 22, "unit": "%"}, {"measurement": "Population Mitotic Cells (%)", "setting": "[5]", "result": 63, "unit": "%"}, {"measurement": "Population Normal (%)", "setting": "[5]", "result": 97, "unit": "%"}, {"measurement": "Population Pyknosed Nuclei (%)", "setting": "[5]", "result": 5, "unit": "%"}, {"measurement": "Population Tubulin-Different-Phenotype (%)", "setting": "[5]", "result": 34, "unit": "%"}, {"measurement": "Total Cell Count", "setting": "[5]", "result": 220}, {"measurement": "Population Apoptotic (%)", "setting": "[6]", "result": 37, "unit": "%"}, {"measurement": "Population Fragmented Nuclei (%)", "setting": "[6]", "result": 9, "unit": "%"}, {"measurement": "Population Healthy Nuclei (%)", "setting": "[6]", "result": 84, "unit": "%"}, {"measurement": "Population Hoechst High Intensity Objects (%)", "setting": "[6]", "result": 7, "unit": "%"}, {"measurement": "Population Membrane Permeable-Phenotype (%)", "setting": "[6]", "result": 10, "unit": "%"}, {"measurement": "Population Mitochondria Different-Phenotype (%)", "setting": "[6]", "result": 29, "unit": "%"}, {"measurement": "Population Mitotic Cells (%)", "setting": "[6]", "result": 62, "unit": "%"}, {"measurement": "Population Normal (%)", "setting": "[6]", "result": 92, "unit": "%"}, {"measurement": "Population Pyknosed Nuclei (%)", "setting": "[6]", "result": 6, "unit": "%"}, {"measurement": "Population Tubulin-Different-Phenotype (%)", "setting": "[6]", "result": 28, "unit": "%"}, {"measurement": "Total Cell Count", "setting": "[6]", "result": 137}, {"measurement": "Population Apoptotic (%)", "setting": "[7]", "result": 66, "unit": "%"}, {"measurement": "Population Fragmented Nuclei (%)", "setting": "[7]", "result": 6, "unit": "%"}, {"measurement": "Population Healthy Nuclei (%)", "setting": "[7]", "result": 85, "unit": "%"}, {"measurement": "Population Hoechst High Intensity Objects (%)", "setting": "[7]", "result": 2, "unit": "%"}, {"measurement": "Population Membrane Permeable-Phenotype (%)", "setting": "[7]", "result": 13, "unit": "%"}, {"measurement": "Population Mitochondria Different-Phenotype (%)", "setting": "[7]", "result": 19, "unit": "%"}, {"measurement": "Population Mitotic Cells (%)", "setting": "[7]", "result": 33, "unit": "%"}, {"measurement": "Population Normal (%)", "setting": "[7]", "result": 97, "unit": "%"}, {"measurement": "Population Pyknosed Nuclei (%)", "setting": "[7]", "result": 7, "unit": "%"}, {"measurement": "Population Tubulin-Different-Phenotype (%)", "setting": "[7]", "result": 26, "unit": "%"}, {"measurement": "Total Cell Count", "setting": "[7]", "result": 238}, {"measurement": "Population Apoptotic (%)", "setting": "[8]", "result": 83, "unit": "%"}, {"measurement": "Population Fragmented Nuclei (%)", "setting": "[8]", "result": 12, "unit": "%"}, {"measurement": "Population Healthy Nuclei (%)", "setting": "[8]", "result": 76, "unit": "%"}, {"measurement": "Population Hoechst High Intensity Objects (%)", "setting": "[8]", "result": 13, "unit": "%"}, {"measurement": "Population Membrane Permeable-Phenotype (%)", "setting": "[8]", "result": 21, "unit": "%"}, {"measurement": "Population Mitochondria Different-Phenotype (%)", "setting": "[8]", "result": 28, "unit": "%"}, {"measurement": "Population Mitotic Cells (%)", "setting": "[8]", "result": 16, "unit": "%"}, {"measurement": "Population Normal (%)", "setting": "[8]", "result": 86, "unit": "%"}, {"measurement": "Population Pyknosed Nuclei (%)", "setting": "[8]", "result": 11, "unit": "%"}, {"measurement": "Population Tubulin-Different-Phenotype (%)", "setting": "[8]", "result": 22, "unit": "%"}, {"measurement": "Total Cell Count", "setting": "[8]", "result": 121}]}]}
